EP2 mod – EP2 receptor modulators, cAMP readout, primary screen, cell-based, HTRF cAMP, PGE2 stimulation; 0.83% of 260,000 active; induction, % at 25 µM; EP2-expressing cells, cAMP HTRF FRET, PGE2 co-stimulation;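 active = compounds whose cAMP rise, as percent of the full-agonist control response, exceeds 60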;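 also: rat C6 glioma line stably carrying human EP2 under a CMV promoter; the protocol text gives 20 µM as final concentration; 100% = response of wells given 1 µM PGE2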
Target sequence (P43116 whole entry, looked up): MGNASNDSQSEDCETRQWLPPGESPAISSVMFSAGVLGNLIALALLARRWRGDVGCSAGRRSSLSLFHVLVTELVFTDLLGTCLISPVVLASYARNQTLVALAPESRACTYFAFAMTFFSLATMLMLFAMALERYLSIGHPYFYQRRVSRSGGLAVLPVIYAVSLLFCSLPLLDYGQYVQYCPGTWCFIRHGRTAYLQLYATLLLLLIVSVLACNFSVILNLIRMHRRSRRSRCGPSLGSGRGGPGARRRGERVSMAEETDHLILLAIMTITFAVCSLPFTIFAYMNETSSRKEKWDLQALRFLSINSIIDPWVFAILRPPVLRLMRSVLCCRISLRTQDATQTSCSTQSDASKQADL
GPR7 antag – GPR7 receptor antagonists, primary screen, cell-based, fluorescence, single concentration; Neuropeptides B/W receptor type 1 (Homo sapiens), P48145; GPR7-expressing cells, fluorescence antagonist assay; inhibition, % at 4.4 µM; 1.1% of 290,000 active; AID 1861, 2009; in the data active = inhibition above about 16%, passing the limit was not always enough;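 also: cells stimulated with the agonist NPW; 0% = agonist with vehicle and 100% = vehicle without agonist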
Target sequence (P48145 whole entry, looked up): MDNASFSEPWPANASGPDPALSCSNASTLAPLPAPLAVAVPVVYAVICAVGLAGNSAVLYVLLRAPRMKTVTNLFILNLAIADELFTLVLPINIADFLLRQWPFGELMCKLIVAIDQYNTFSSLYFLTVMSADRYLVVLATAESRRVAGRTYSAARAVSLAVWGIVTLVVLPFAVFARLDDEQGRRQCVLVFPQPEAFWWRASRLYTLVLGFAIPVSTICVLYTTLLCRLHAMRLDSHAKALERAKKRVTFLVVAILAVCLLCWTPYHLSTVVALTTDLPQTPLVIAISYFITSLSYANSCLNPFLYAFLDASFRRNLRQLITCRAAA
CHO parental Ca – ATP-evoked calcium signal inhibitors, parental CHO, primary screen, counter-screen for OX1R antagonist project, cell-based, fluorescence, Fluo-8 calcium dye. parental CHO-K1, ATP-induced calcium, Fluo-8 fluorescence. inhibition, % at 5.6 µM. 0.63% of 330,000 active. AID 463079, 2010;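 active = inhibition above that plate's mean sample inhibition plus 3 SD, cut at about 26% in these data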;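 also: 0% = ATP-challenged DMSO wells and 100% = DMSO wells without ATP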
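Assay system – parental CHO cells · Reagent – ATP stimulus · Detection – intracellular calcium via Fluo-8 no-wash fluorescent dye · Evaluation – percent inhibition of ATP-evoked calcium rise, normalized to controls · Controls – ATP wells versus no-ATP DMSO wells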
EP2 antag – human EP2 receptor antagonists, primary screen, TR-FRET cAMP, C6 glioma cells; C6 glioma cells expressing human EP2; cells stimulated with saturating PGE2; inhibition, % at 25 µM; 0.52% of 260,000 active; AID 1422, 2008;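 active = percent inhibition above 40 after rounding to a whole number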;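 also: rat C6 glioma host cells with rolipram phosphodiesterase inhibitor present; the protocol text gives 20 µM as final concentration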
OX1R antag-1 – OX1R (HCRTR1) antagonists, primary screen, fluorescence, CHO/OX1R cells, Fluo-8 calcium, orexin A | Orexin/Hypocretin receptor type 1 (Homo sapiens), O43613 | Fluo-8 calcium fluorescence | inhibition, % at 5 µM | 0.43% of 330,000 active | AID 434989, 2010;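 active = inhibition above its plate's threshold, mean inhibition of all tested compounds on the plate plus 3 SD, cut at about 37% in these data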;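 also: 0% = orexin A challenge wells and 100% = SB-334867-A antagonist wells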
OX1R antag-2 – antagonists of human orexin 1 receptor (OX1R) | Orexin/Hypocretin receptor type 1 (Homo sapiens), O43613 | OX1R-expressing cells, FRET antagonist read-out | inhibition, % at 6.6 µM | 1.8% of 330,000 active | AID 485270, 2010; in the data active = inhibition mostly above about 38%, no sharp cut-off; inactive = mostly below about 40%;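 also: 0% = agonist challenge alone and 100% = reference antagonist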
OX1R Fluo8 conf – OX1R (HCRTR1) antagonists, confirmation, fluorescence, CHO/OX1R cells, Fluo-8 calcium, orexin A; inhibition, % at 5 µM; 38% of 1,100 active; orexin A calcium Fluo-8 fluorescence; shares compounds with OX1R antag-1; AID 492963, 2010; in the data active = inhibition above about 29%;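 also: 0% = agonist challenge alone and 100% = reference antagonist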
CHO Ca triplic – ATP-evoked calcium inhibition in parental CHO, counter-screen for OX1R antagonist project, cell-based, fluorescence, CHO-K1, triplicate; inhibition, % at 5.6 µM; shares compounds with OX1R antag-1; 9.3% of 1,100 active; ATP-induced calcium, Fluo-8 fluorescence; AID 492965, 2010;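 active = inhibition above a per-plate limit, the mean inhibition of that plate's test compounds plus 3 SD, cut at about 25% in these data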;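 also: 0% = ATP challenge with DMSO and 100% = DMSO without ATP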
OX1R HTRF conf – OX1R (HCRTR1) antagonists, confirmation, cell-based, HTRF; shares compounds with OX1R antag-2; OX1R-expressing cells, HTRF antagonist assay; inhibition, % at 6.6 µM; 49% of 1,800 active; in the data active = inhibition above about 55%;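 also: CHO cells expressing OX1R stimulated with orexin A at about EC80; 0% = agonist challenge alone and 100% = reference antagonist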
CHO-K1 HTRF – signal inhibition in parental CHO-K1 cells, counter-screen for OX1R antagonist project, cell-based, HTRF | shares compounds with OX1R antag-2 | AID 493232, 2011 | 48% of 1,800 active | inhibition, % at 6.6 µM | HTRF counterscreen; in the data active = inhibition above about 17%;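 also: 0% = agonist challenge with vehicle and 100% = vehicle alone without agonist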
Starred values were filed as active, the others as inactive; . = no result shown. A selection: hits, their analogues and other compounds. The true share with any hit is near 3.7%.

SMILES	EP2 mod	GPR7 antag	CHO parental Ca	EP2 antag	OX1R antag-1	OX1R antag-2	OX1R HTRF conf	CHO-K1 HTRF	others
Cc1ccc2nc3c(cc(C(=O)NCCc4ccccc4)c(=N)n3CCN3CCOCC3)c(=O)n2c1	.	6.0	-20.3	.	-9.2	96.6*	64.3*	68.6*
COc1cccc(-c2nc(CS(=O)(=O)CC(=O)Nc3ccccc3C)c(C)o2)c1	.	5.2	-22.8	.	-9.9	16.6	.	.
Oc1ccc2ccccc2c1N=Nc1ccccn1	-5.3	-8.1	12.3	17.1	28.6	86.2*	46.6	29.2*
C=CCn1c(SCC(=O)N2CCOCC2)nc2sc(C)c(C)c2c1=O	.	-10.5	-9.8	.	-19.8	23.6	.	.
OC(CN1c2ccccc2Sc2ccccc21)Cn1nnc2ccccc21 (stereo unspecified)	-19.7	-1.5	-20.4	10.3	42.2	62.8*	51.9	1.1	OX1R Fluo8 conf=30.9*;CHO Ca triplic=-12.8
O=C1c2ccccc2NC(c2cccc(F)c2)N1Cc1ccccc1 (stereo unspecified)	.	-2.6	-15.8	.	-20.3	12.2	.	.
N#CC(=C1CCCC1)c1nc(-c2ccccc2O)cs1	1.1	-5.6	-7.5	11.9	66.7*	93.1*	94.2*	-4.1	OX1R Fluo8 conf=54.1*;CHO Ca triplic=-4.8
Cc1ccc(NC(=O)C2CCN(C(=O)c3cccs3)CC2)cc1	.	3.4	-9.7	.	-4.0	10.4	.	.
COc1ccc2[nH]c(=O)c(CN(Cc3cccs3)Cc3nnnn3C(C)(C)C)cc2c1	54.8	-1.4	-37.6	7.8	-36.2	4.0	.	.
O=C1N=C(N2C=CC(=C3C=CNC=C3)C=C2)/C(=C/N=NC(=O)c2ccccc2O)S1	.	2.4	-11.9	.	-10.9	108.1*	68.2*	108.6*
Cc1cc(Br)cc2c1NC(=O)C2(c1c(C)n(C)n(-c2ccccc2)c1=O)c1c(C)n(C)n(-c2ccccc2)c1=O	9.5	-10.4	-7.8	9.8	31.4	69.2*	71.5*	8.4	OX1R Fluo8 conf=57.0*;CHO Ca triplic=-5.8
CCc1cc(C(=O)OCC(=O)N2CCC(c3ccccc3)=N2)sc1C	.	-34.0	-7.1	.	54.3*	80.1*	91.6*	1.6	OX1R Fluo8 conf=78.1*;CHO Ca triplic=-4.3
Cc1c(C(=O)Nc2ccc(N3CCOCC3)cc2)oc2ccccc12	-17.6	0.1	1.0	4.0	73.2*	99.7*	90.1*	14.6	OX1R Fluo8 conf=73.4*;CHO Ca triplic=6.4
COc1cccc(-c2nc(CS(=O)(=O)CC(=O)Nc3cc(OC)ccc3OC)c(C)o2)c1	.	0.1	-16.9	.	32.8	78.4*	84.9*	5.8	OX1R Fluo8 conf=22.9;CHO Ca triplic=-8.7
O=C(CCCN1C(=O)c2cccc3cccc(c23)C1=O)NC1CCS(=O)(=O)C1 (stereo unspecified)	4.1	-6.9	-4.8	1.9	-21.2	84.8*	41.9	49.7*
O=C(/C=C/c1cccc([N+](=O)[O-])c1)NCc1ccccc1	-64.8	-2.4	4.5	13.0	-23.2	17.9	.	.
COc1ccc(OC)c(NC(=O)COC(=O)Cc2ccc(-c3ccccc3)cc2)c1	-8.5	4.8	-16.7	5.3	-18.7	6.8	.	.
CCOC(=O)c1c(C)[nH]c(C)c1C(=O)Cn1nnc(-c2ccccc2C)n1	12.1	-17.8	6.4	13.2	29.3	54.5*	64.6*	6.7	OX1R Fluo8 conf=28.9*;CHO Ca triplic=6.8
Cc1cc(SCC(=O)OC(C)C(=O)N(C)c2ccccc2)nc2ccccc12 (stereo unspecified)	.	.	-25.6	.	48.1*	38.0*	60.8*	0.3	OX1R Fluo8 conf=15.2;CHO Ca triplic=0.9
COc1ccc(CC2(CO)CCN(Cc3ccc4c(c3)CCO4)CC2)cc1	-6.2	-15.6	-27.4	0.2	-32.6	1.3	.	.
Cc1[nH]c2ccccc2c1/C=C/c1cc[n+](C)cc1	-39.5	-6.6	.	32.5	.	.	.	.
COC(=O)Nc1nn(-c2ccc(OC)cc2)c(=O)c(C#N)c1C	-0.3	-4.8	-11.4	8.2	-1.3	166.3*	59.2*	91.0*
COc1cc(/C=N/NC(=O)c2cc(-c3cccc(Br)c3)nc3ccccc23)cc(OC)c1O	.	.	-13.9	.	37.0	66.6*	78.4*	3.5	OX1R Fluo8 conf=28.8*;CHO Ca triplic=-9.9
Cc1nc2ccccc2c2oc(C(=O)Nc3ccc4c(c3)OCCO4)cc12	-13.6	-16.9	-24.1	9.2	-8.3	95.3*	89.0*	7.1
Cc1nc2cc(NC(=O)COc3ccccc3C#N)ccc2n1-c1ccccc1	-11.5	10.2	2.8	1.2	102.4*	122.3*	92.3*	11.1	OX1R Fluo8 conf=83.0*;CHO Ca triplic=-3.8
SMILES	EP2 mod	GPR7 antag	CHO parental Ca	EP2 antag	OX1R antag-1	OX1R antag-2	OX1R HTRF conf	CHO-K1 HTRF	others
CC1CCCCC1NC(=O)Cn1cccc1C(=O)c1ccccc1 (stereo unspecified)	.	-5.3	-6.2	.	-33.5	28.1	.	.
CC(=O)Nc1ccc(Nc2cc(N3CCOCC3)c3nonc3c2[N+](=O)[O-])cc1	14.6	2.9	-9.1	6.0	-8.6	31.7	.	.
CN(Cc1ccccn1)Cc1cn(Cc2ccccc2)nc1-c1ccc2c(c1)OCO2	-3.9	-7.4	-21.7	3.9	-20.7	10.9	.	.
Cc1ccc(Nc2c(-c3ccccn3)nc3cccc(C)n23)cc1	49.0	-4.8	-22.2	6.0	-43.2	15.0	.	.
O=C(Nc1cccc(S(=O)(=O)N2CCCCCC2)c1)c1ccc(=O)[nH]c1	.	.	-11.0	.	-11.9	2.9	.	.
COc1ccccc1N1CCN(C(=O)c2cc3c(=O)n4ccccc4nc3s2)CC1	.	.	-22.5	.	-15.3	11.6	.	.
Cc1cnc(NC(=O)c2ccc(-c3nc4ccccc4s3)o2)s1	-46.0	-8.7	-26.7	9.7	82.0*	106.4*	100.7*	10.5	OX1R Fluo8 conf=82.8*;CHO Ca triplic=-7.8
CCOc1ccc(NC(=O)C2CCN(S(=O)(=O)CC)CC2)cc1	.	-16.6	-11.1	.	-1.7	9.5	.	.
O=C(Nc1ccc2nc(-c3cccs3)c(-c3cccs3)nc2c1)N1CCOCC1	-37.2	-3.6	-1.8	8.3	21.1	73.0*	43.7	14.2	OX1R Fluo8 conf=25.1;CHO Ca triplic=-0.1
